From ChEMBL document CHEMBL2062406, “Fluorocyclopentenyl-cytosine with broad spectrum and potent antitumor activity” (J Med Chem, 2012)
One block for each compound: values may come before it. The source made the active and inactive calls. The rule behind the calls is not given here.

What was measured:
OVCAR-3 [1] = assay: Antitumor activity against human OVCAR3 cells by SRB method; type: functional, cell-based
MCF7 [2] = assay: Antitumor activity against human MCF7 cells by SRB method; type: functional, cell-based
MDA-MB-231 [3] = assay: Antitumor activity against human MDA-MB-231 cells by SRB method; type: functional, cell-based
HeLa [4] = assay: Antitumor activity against human HeLa cells by SRB method; type: functional, cell-based
PC-3 [5] = assay: Antitumor activity against human PC3 cells by SRB method; type: functional, cell-based
LNCaP [6] = assay: Antitumor activity against human LNCAP cells by SRB method; type: functional, cell-based
HepG2 [7] = assay: Antitumor activity against human HepG2 cells by SRB method; type: functional, cell-based
A549 [8] = assay: Antitumor activity against human A549 cells by SRB method; type: functional, cell-based
UMRC2 [9] = assay: (§1) Antitumor activity against human UMRC2 cells by SRB method; type: functional, cell-based
NCI-H226 [10] = assay: Antitumor activity against human NCI-H226 cells by SRB method; type: functional, cell-based
HT-29 [11] = assay: Antitumor activity against human HT-29 cells by SRB method; type: functional, cell-based
HCT-116 [12] = assay: Antitumor activity against human HCT116 cells by SRB method; type: functional, cell-based
SK-MEL-28 [13] = assay: Antitumor activity against human SK-MEL-28 cells by SRB method; type: functional, cell-based
PANC-1 [14] = assay: Antitumor activity against human PANC1 cells by SRB method; type: functional, cell-based
U-251 [15] = assay: Antitumor activity against human U251 cells by SRB method; type: functional, cell-based
MKN-45 [16] = assay: Antitumor activity against human MKN45 cells by SRB method; type: functional, cell-based
K562 [17] = assay: Antitumor activity against human K562 cells by SRB method; type: functional, cell-based
A549 [18] = assay: Antitumor activity against human A549 cells xenografted in nu/nu mouse assessed as inhibition of tumor volume at 10 mg/kg, ip administered three times a week for 3 weeks; type: functional; conditions: 504 h, route intraperitoneal
In short: (§2)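 Male nu/nu mice received 3 × 10⁶ A549 cells subcutaneously in the right flank. Dosing began at about 100 mm³ tumor volume: 3 or 10 mg/kg intraperitoneally, three times a week for three weeks. Tumor volume was measured by caliper every 2−3 days. Percent inhibition of tumor volume was calculated against a vehicle-treated control group.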

[19] = as §1; type: functional, cell-based
OVCAR-3 [20] = assay: Antitumor activity against human OVCAR3 cells at 1 uM by SRB method; type: functional, cell-based
MCF7 [21] = assay: Antitumor activity against human MCF7 cells at 1 uM by SRB method; type: functional, cell-based
MDA-MB-231 [22] = assay: Antitumor activity against human MDA-MB-231 cells at 1 uM by SRB method; type: functional, cell-based
HeLa [23] = assay: Antitumor activity against human HeLa cells at 1 uM by SRB method; type: functional, cell-based
PC-3 [24] = assay: Antitumor activity against human PC3 cells at 1 uM by SRB method; type: functional, cell-based
LNCaP [25] = assay: Antitumor activity against human LNCAP cells at 1 uM by SRB method; type: functional, cell-based
HepG2 [26] = assay: Antitumor activity against human HepG2 cells at 1 uM by SRB method; type: functional, cell-based
A549 [27] = assay: Antitumor activity against human A549 cells at 1 uM by SRB method; type: functional, cell-based
UMRC2 [28] = assay: Antitumor activity against human UMRC2 cells at 1 uM by SRB method; type: functional, cell-based
NCI-H226 [29] = assay: Antitumor activity against human NCI-H226 cells at 1 uM by SRB method; type: functional, cell-based
HT-29 [30] = assay: Antitumor activity against human HT-29 cells at 1 uM by SRB method; type: functional, cell-based
HCT-116 [31] = assay: Antitumor activity against human HCT116 cells at 1 uM by SRB method; type: functional, cell-based
SK-MEL-28 [32] = assay: Antitumor activity against human SK-MEL-28 cells at 1 uM by SRB method; type: functional, cell-based
PANC-1 [33] = assay: Antitumor activity against human PANC1 cells at 1 uM by SRB method; type: functional, cell-based
U-251 [34] = assay: Antitumor activity against human U251 cells at 1 uM by SRB method; type: functional, cell-based
MKN-45 [35] = assay: Antitumor activity against human MKN45 cells at 1 uM by SRB method; type: functional, cell-based
K562 [36] = assay: Antitumor activity against human K562 cells at 1 uM by SRB method; type: functional, cell-based
A549 [37] = assay: Antitumor activity against human A549 cells xenografted in ip dosed nu/nu mouse assessed as tumor growth inhibition administered three times a week for 3 weeks; type: functional, organism-based; in short: as §2
A549 [38] = assay: Antitumor activity against human A549 cells xenografted in ip dosed nu/nu mouse assessed as inhibition of tumor volume administered three times a week for 3 weeks; type: functional, organism-based; in short: as §2
A549 [39] = assay: Antitumor activity against human A549 cells xenografted in ip dosed nu/nu mouse assessed as inhibition of tumor weight administered three times a week for 3 weeks; type: functional, organism-based
In short: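 Male nu/nu mice carried subcutaneous right-flank A549 xenografts (3 × 10⁶ cells). Treatment started at about 100 mm³ with 3 or 10 mg/kg intraperitoneally, three times weekly for three weeks. Tumors were excised and weighed on day 38. Comparison was with the vehicle control group, with significance at p < 0.05 or p < 0.01.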

Mus musculus = assay: Toxicity in nu/nu mouse xenografted with human A549 cells assessed as change in body weight 3 to 10 mg/kg, ip administered three times a week for 3 weeks; type: organism-based; parameters: dose 3-10 mg/kg, route intraperitoneal; conditions: in vivo, 504 h
In short: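 Mouse body weight was monitored throughout in male nu/nu mice bearing subcutaneous A549 flank xenografts (3 × 10⁶ cells). These mice received 3 or 10 mg/kg intraperitoneally three times a week for three weeks, starting when tumors reached about 100 mm³, and were compared with vehicle controls.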

MDA-MB-231 [40] = assay: Inhibition of DNMT-1 protein human expression in MDA-MB-231 cells after 24 hrs by Western blot analysis; type: functional, cell-based
In short: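 MDA-MB-231 cells were exposed to 0, 1, 1.5, 2 or 5 μM for 24 h. DNMT-1 protein was detected by Western blot, with actin as the loading control. Blots are representative of two independent cell cultures.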

A549 [41] = assay: Antitumor activity against human A549 cells xenografted in nu/nu mouse assessed as inhibition of tumor volume at 3 mg/kg, ip administered three times a week for 3 weeks; type: functional; conditions: 504 h, route intraperitoneal; in short: as §2

SMILES: Nc1ccn([C@H]2C[C@H](O)C(CO)=C2F)c(=O)n1
Activity (OVCAR-3 [1]): inactive
Activity (MCF7 [2]): inactive
Activity (MDA-MB-231 [3]): inactive
Activity (HeLa [4]): inactive
Activity (PC-3 [5]): inactive
Activity (LNCaP [6]): inactive
Activity (HepG2 [7]): inactive
Activity (A549 [8]): inactive
Activity (UMRC2 [9]): inactive
Activity (NCI-H226 [10]): inactive
Activity (HT-29 [11]): inactive
Activity (HCT-116 [12]): inactive
Activity (SK-MEL-28 [13]): inactive
Activity (PANC-1 [14]): inactive
Activity (U-251 [15]): inactive
Activity (MKN-45 [16]): inactive
Activity (K562 [17]): inactive

SMILES: Nc1ccn([C@@H]2O[C@H](CO)[C@@H](O)C2(F)F)c(=O)n1 [GEMCITABINE]
inhibition in vivo at 10 mg/kg (A549 [18]): 76.7%

IC50 (OVCAR-3 [1]): 800 nM
IC50 (MCF7 [2]): 340 nM
IC50 (MDA-MB-231 [3]): 180 nM
IC50 (HeLa [4]): 1350 nM
IC50 (PC-3 [5]): 630 nM
IC50 (LNCaP [6]): 2670 nM
IC50 (HepG2 [7]): 790 nM
IC50 (A549 [8]): 500 nM
IC50 (NCI-H226 [10]): 250 nM
IC50 (HT-29 [11]): 280 nM
IC50 (HCT-116 [12]): 190 nM
IC50 (SK-MEL-28 [13]): 1380 nM
IC50 (U-251 [15]): 830 nM
IC50 (MKN-45 [16]): 340 nM
IC50 (K562 [17]): 820 nM
SMILES: Nc1ccn([C@@H]2C(F)=C(CO)[C@@H](O)[C@H]2O)c(=O)n1 [RODUCITABINE]
IC50 [19]: 830 nM
Activity (OVCAR-3 [20]): Active
Activity (MCF7 [21]): Active
Activity (MDA-MB-231 [22]): Active
Activity (HeLa [23]): Active
Activity (PC-3 [24]): Active
Activity (LNCaP [25]): Active
Activity (HepG2 [26]): Active
Activity (A549 [27]): Active
Activity (UMRC2 [28]): Active
Activity (NCI-H226 [29]): Active
Activity (HT-29 [30]): Active
Activity (HCT-116 [31]): Active
Activity (SK-MEL-28 [32]): Active
Activity (PANC-1 [33]): Active
Activity (U-251 [34]): Active
Activity (MKN-45 [35]): Active
Activity (K562 [36]): Active
inhibition (A549 [37]): Dose-dependent effect
inhibition (A549 [38]): Dose-dependent effect
inhibition (A549 [39]): Dose-dependent effect
Activity (Mus musculus): Non-toxic
inhibition (MDA-MB-231 [40]): Dose-dependent effect
inhibition in vivo at 3 mg/kg (A549 [41]): 31.8%
inhibition in vivo at 10 mg/kg (A549 [18]): 58.1%
